From PubChem
Hits are enriched below; roughly 3.7% of the tested compounds scored in any of these assays.
DENV2 CPE = protects cells from dengue virus 2 cytopathic effect; DENV2-infected cells, cytopathic effect rescue, plate reader; CPE inhibition, % at 9.99 µM; actives 1.7% (n = 350,000); in the data active = CPE inhibition above about 20%, passing the limit was not always enough; tested in BHK-21 cells
E-selectin induc = induces E-selectin expression in human endothelial cells; activation, % at 7.58 µM; P16581; HUVEC E-selectin immunofluorescence imaging; normalized: neutral wells 0, TNF-alpha wells 100; actives 0.37% (n = 260,000);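 active = mean E-selectin-positive cell signal at least 10% of the positive control, reached in at least 60% of replicates, without over 20% cell loss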
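System: HUVEC, human umbilical vein endothelial cells; quantity: 3,000 cells/well; buffer or medium: EGM-2 medium, gelatin-coated wells; dosing: single-point compound dose; detection: immunofluorescence imaging; evaluation: % PE-positive cells; benchmarks: TNF-alpha, DMSO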
ERAP1 inh = ERAP1 (human) enzyme inhibition. Q9NZ08. recombinant ERAP1, Leu-AMC fluorescence, 60 min. inhibition, % at 10.7 µM. actives 0.15% (n = 340,000);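 active = mean replicate inhibition of at least 30%, or all replicates individually reaching that 30% level; inactive = mean below 30% and not every replicate reaching it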
FGF22 binding = binders of recombinant human FGF22 by thermal shift. SYPRO orange fluorescence; percent of sucrose octasulfate shift, DMSO zero. actives 1.5% (n = 340,000). activity (Tm shift, normalised), % at 9.99 µM;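 active = mean Tm shift, scaled 0 neutral to 100 positive control, at about 1.3% or above, every replicate too, limit read from the data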
Target sequence (Q9HCT0 whole entry, looked up): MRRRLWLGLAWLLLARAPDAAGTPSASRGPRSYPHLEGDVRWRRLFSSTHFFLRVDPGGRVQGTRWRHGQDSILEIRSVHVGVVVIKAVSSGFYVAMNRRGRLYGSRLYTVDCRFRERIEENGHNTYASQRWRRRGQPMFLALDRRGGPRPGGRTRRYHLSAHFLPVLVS
F508del corr = correctors of CFTR F508del function in bronchial epithelial cells; CFBE cells, YFP halide quenching; stimulated with forskolin plus potentiator P3; % fluorescence drop versus neutral controls; activity (quench increase), % at 7.58 µM; actives 0.36% (n = 350,000); AID 720511;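 active = mean added fluorescence quench of at least 8% versus neutral control, with both replicates also reaching 8%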;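 note: cells transiently co-express mutant CFTR-F508del with the halide-sensitive YFP; corrector assay measuring rescue of mutant channel to the surface after 24 h compound exposure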
Numbers stand for hits; i = inactive; ? = inconclusive; nt = no result given.

SMILES	DENV2 CPE	E-selectin induc	ERAP1 inh	FGF22 binding	F508del corr
CO[C@@H]1CN(C)C(=O)c2ccc(NC(=O)C3CC3)cc2OC[C@@H](C)N(Cc2cccc(F)c2)C[C@H]1C	i	i	i	i	i
COc1ccc(S(=O)(=O)Nc2ccc3c(c2)CC(=O)N([C@H](C)CO)C[C@H](C)[C@H](CN(C)C(=O)NC2CCCCC2)O3)cc1	i	76.5	i	i	i
COc1ncnc(OC)c1S(=O)(=O)NCc1ccccc1	i	50	i	i	nt
Cc1noc(C)c1S(=O)(=O)Nc1ccc2c(c1)C(=O)N([C@H](C)CO)C[C@@H](C)[C@H](CN(C)Cc1ccc3c(c1)OCO3)O2	i	26	i	i	i
CC1(C)CCN2CCC(C)(C)c3c(O)ccc1c32	i	nt	i	i	38
CCOC(=O)c1[nH]c(C)c(/C(O)=C2\C(=O)C(=O)N(CCN3CCOCC3)C2c2ccco2)c1C (stereo unspecified)	i	nt	i	i	i
CCC(=O)N1CCC2(CC1)CN[C@@H](CO)c1c2c2ccc(OC)cc2n1C	?	i	i	i	i
Cc1cc(-c2ccccc2)n2ncc(-c3ccccc3)c2n1	i	nt	i	i	nt
O=[N+]([O-])c1cccc(S(=O)(=O)c2cccc([N+](=O)[O-])c2)c1	i	nt	i	i	nt
C[C@@H]1CN([C@@H](C)CO)C(=O)Cc2cc(NC(=O)CCCN(C)C)ccc2O[C@@H]1CN(C)CC1CCCCC1	i	i	i	nt	i
CO[C@H]1CN(C)C(=O)c2ccc(NC(=O)C3CCCC3)cc2OC[C@H](C)N(CCC(F)(F)F)C[C@H]1C	i	i	i	i	i
Nc1sc(-c2ccccc2)cc1-c1n[nH]c(=S)n1C1CCCCC1	i	i	i	i	13.0
NS(=O)(=O)c1ccc(NC(=O)c2cccc3ccccc23)cc1	i	nt	i	i	i
C[C@H](CO)N1C[C@H](C)[C@@H](CN(C)Cc2ccncc2)Oc2ccc(NC(=O)Cn3cnnn3)cc2CC1=O	i	i	i	i	i
CC(NC(=O)COC(=O)CCc1nc2ccccc2c(=O)[nH]1)c1ccccc1 (stereo unspecified)	i	49.0	i	i	i
CO[C@H]1CN(C)C(=O)c2ccc(NC(C)=O)cc2OC[C@H](C)N(Cc2cncnc2)C[C@H]1C	nt	i	nt	nt	i
C[C@H](CO)N1C[C@H](C)[C@@H](CN(C)C)Oc2ccc(NC(=O)Nc3ccccc3)cc2CC1=O	i	i	i	i	i
C[C@H](NC(=O)C[C@H]1CC[C@@H](NC(=O)C2CCC2)[C@H](CO)O1)c1ccccc1	i	i	i	i	i
CNC[C@H]1Oc2c(NS(=O)(=O)c3ccc(Cl)cc3)cccc2C(=O)N([C@@H](C)CO)C[C@@H]1C	94	i	i	i	i
CC(=O)c1ccccc1NC(=O)CN1C(=O)NC2(CCCCCCC2)C1=O	i	i	i	i	i
COc1cccc(NC(=S)/C(=C(\[O-])c2cc(C)n(-c3ccccc3F)c2C)[n+]2ccc(N(C)C)cc2)c1	i	nt	i	43	i
CCCCCCCn1c2c(c(=N)c3c1CCC3)CCCC2	i	i	83	i	i
COc1cccc(NC(=O)N(C)C[C@@H]2OCc3cnnn3CCCC(=O)N([C@@H](C)CO)C[C@@H]2C)c1	79	i	i	i	i
O=[N+]([O-])c1cccc(S(=O)(=O)Nc2cccc(-c3ccc(N4CCOCC4)nn3)c2)c1	i	i	i	i	i
C[C@H](CO)N1C[C@H](C)[C@H](CN(C)C(=O)c2ccccc2)Oc2cc(C3=CCCC3)ccc2S1(=O)=O	27	i	i	i	i
SMILES	DENV2 CPE	E-selectin induc	ERAP1 inh	FGF22 binding	F508del corr
Cc1ccc(S(=O)(=O)Nc2cccc3c2O[C@@H](CN(C)S(=O)(=O)c2ccc(Cl)cc2)[C@@H](C)CN([C@@H](C)CO)C3=O)cc1	21	i	i	i	i
COc1ccc(NC(=O)N(C)C[C@H]2Oc3c(NS(=O)(=O)c4ccc(Cl)cc4)cccc3C(=O)N([C@H](C)CO)C[C@@H]2C)cc1	i	i	i	nt	i
Oc1c(Cl)cc(Cl)cc1/C=N/Nc1ncc(Br)cn1	i	i	i	nt	i
Cc1noc(C)c1S(=O)(=O)Nc1ccc2c(c1)C(=O)N([C@H](C)CO)C[C@@H](C)[C@@H](CN(C)C(=O)c1ccncc1)OCCCC[C@@H](C)O2	i	i	i	i	i
Cc1ccc(NC(=O)COC(=O)CCC2CCCC2)c(Br)c1	i	i	i	i	9.4
O=C(c1ccccc1)N1CCCc2ccccc21	nt	nt	i	nt	nt
CC1CCC(C(C)C)C(OC(=O)Cn2c(-c3ccc(Br)cc3)[n+](C)c3ccccc32)C1 (stereo unspecified)	i	i	i	i	i
COCC#Cc1cnc2c(c1)C(=O)N([C@H](C)CO)C[C@@H](C)[C@@H](CN(C)S(=O)(=O)c1cn(C)cn1)O2	i	i	i	i	i
CN(C)C(=O)C[C@H]1CC[C@H](NC(=O)c2ccc(F)cc2)[C@@H](CO)O1	i	i	i	i	i
C[C@H]1CN([C@@H](C)CO)S(=O)(=O)c2ccc(C#Cc3cccc(F)c3)cc2O[C@H]1CN(C)C(=O)NC1CCCCC1	i	i	i	i	12
CCCN1C[C@@H](C)[C@H](OC)CN(C)C(=O)c2cc(NS(=O)(=O)c3cn(C)cn3)ccc2OC[C@@H]1C	i	i	i	i	i
O=C1OC(c2cccs2)=N/C1=C/c1ccc(-c2cccc(C(=O)O)c2)o1	i	i	i	9.4	i
CCN1CCN(CCC(=O)Nc2ccc(Br)c(C)c2)CC1	23.4	i	i	i	i
COc1ccc(NC(=O)N2CCN(c3ccc([N+](=O)[O-])cc3)CC2)cc1	i	i	i	43	i
COc1ccc(/C=N\NC(=O)c2ccc(-c3ccccc3)cc2)cc1COC(C)=O	56	nt	i	i	i
CN1C(=O)c2cc(NC(=O)c3ccccc3)ccc2OC[C@@H]2O[C@@H](CC(=O)NCC3CC3)CC[C@H]21	i	i	i	i	i
CCCC(=O)N1CCC2(CC1)CN(C(=O)CC1CC1)[C@@H](CO)c1c2c2ccc(OC)cc2n1C	i	i	i	i	i
OCCCNc1ncnc2c1cnn2-c1ccc(Cl)cc1	i	nt	i	i	i
CC(C)(C)OC(=O)C[C@@H]1C/C=C\C[C@H](CC(=O)NCCO)C(=O)N2CCC[C@H]2COC1=O	83	?	i	i	i
O=c1ccc2[n+]([O-])c3ccc(O)cc3oc-2c1	i	193	nt	nt	23
CCOC(=O)C1CCN(c2nc(N)c3c(N)nc(SCC(=O)O)cc3c2C#N)CC1	i	nt	31	i	i
CN1c2ccc(-c3cccc(C#N)c3)cc2[C@@H]2[C@@H](CCN2C(=O)C2CC2)[C@@H]1CO	i	i	i	nt	i
Cc1ccc(S(=O)(=O)N(Cc2cc3ccccc3[nH]c2=O)c2cccc(C)c2)cc1	i	i	i	i	14.4
COc1ccccc1NC(=O)Nc1ccc2c(c1)OC[C@@H](C)N(Cc1ccccc1Cl)C[C@@H](C)[C@H](OC)CN(C)C2=O	i	i	i	i	i
O=C(CCCCCCCCC(=O)N/N=C/c1ccco1)N/N=C/c1ccco1	i	nt	i	43.4	i
